Activity calls are given as the source filed them. The rule behind the calls is not given here.
Experiments:
Acetylcholinesterase = Acetylcholinesterase (Electrophorus electricus, UniProt O42275); assay: Inhibition of electric eel AChE using acetylthiocholine iodide as substrate preincubated for 5 mins followed by substrate addition measured after 2 mins by Ellman's method
Cholinesterase = Cholinesterase (Equus caballus, UniProt P81908); assay: Inhibition of equine serum BuChE using butyrylthiocholine iodide as substrate preincubated for 5 mins followed by substrate addition measured after 2 mins by Ellman's method
Cholinesterase, sequence (P81908 whole entry): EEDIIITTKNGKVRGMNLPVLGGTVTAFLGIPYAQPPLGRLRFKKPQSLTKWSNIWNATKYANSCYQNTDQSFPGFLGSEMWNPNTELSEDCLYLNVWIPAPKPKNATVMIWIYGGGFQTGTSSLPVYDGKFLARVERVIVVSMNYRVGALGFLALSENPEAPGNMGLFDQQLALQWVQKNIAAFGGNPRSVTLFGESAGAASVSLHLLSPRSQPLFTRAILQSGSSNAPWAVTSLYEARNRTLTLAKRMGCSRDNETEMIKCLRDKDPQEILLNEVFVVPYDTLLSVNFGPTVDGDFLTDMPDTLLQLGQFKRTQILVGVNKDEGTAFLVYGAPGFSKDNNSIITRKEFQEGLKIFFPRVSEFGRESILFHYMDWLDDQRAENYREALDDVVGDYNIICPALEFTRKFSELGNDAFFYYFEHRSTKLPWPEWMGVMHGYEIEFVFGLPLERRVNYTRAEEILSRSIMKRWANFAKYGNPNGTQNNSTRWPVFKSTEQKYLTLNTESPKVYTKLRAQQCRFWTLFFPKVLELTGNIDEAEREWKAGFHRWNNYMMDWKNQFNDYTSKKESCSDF
In short: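 BuChE from equine serum (0.06 U/mL) in 0.1 M phosphate buffer pH 8.0, compounds diluted from ethanol stocks to 1-100 µM final, standing 5 min before DTNB. Started with 0.075 M butyrylthiocholine; A412 read 2 min later at 25°C. Enzyme-free blanks and inhibitor-free full-activity controls included. Triplicates; IC50 from nonlinear regression of concentration-inhibition data.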

[1] = Selectivity index, ratio of IC50 for equine serum BuChE to IC50 for electric eel AChE
In short: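 Ratio of IC50 values from the modified Ellman assay. Equine serum BuChE (0.06 U/mL) and electric eel AChE (0.22 U/mL), each in 0.1 M phosphate pH 8.0 with DTNB and 0.075 M thiocholine substrate, A412 at 2 min, 25°C. IC50s were means of three experiments.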

[2] = biological target: T1, Amyloid-beta precursor protein (Homo sapiens, UniProt P05067); assay: Inhibition of self-induced amyloid beta (1 to 42) (unknown origin) aggregation at 25 uM incubated for 48 hrs measured after 5 mins by thioflavin-T fluorescence assay
T1 sequence (P05067 whole entry): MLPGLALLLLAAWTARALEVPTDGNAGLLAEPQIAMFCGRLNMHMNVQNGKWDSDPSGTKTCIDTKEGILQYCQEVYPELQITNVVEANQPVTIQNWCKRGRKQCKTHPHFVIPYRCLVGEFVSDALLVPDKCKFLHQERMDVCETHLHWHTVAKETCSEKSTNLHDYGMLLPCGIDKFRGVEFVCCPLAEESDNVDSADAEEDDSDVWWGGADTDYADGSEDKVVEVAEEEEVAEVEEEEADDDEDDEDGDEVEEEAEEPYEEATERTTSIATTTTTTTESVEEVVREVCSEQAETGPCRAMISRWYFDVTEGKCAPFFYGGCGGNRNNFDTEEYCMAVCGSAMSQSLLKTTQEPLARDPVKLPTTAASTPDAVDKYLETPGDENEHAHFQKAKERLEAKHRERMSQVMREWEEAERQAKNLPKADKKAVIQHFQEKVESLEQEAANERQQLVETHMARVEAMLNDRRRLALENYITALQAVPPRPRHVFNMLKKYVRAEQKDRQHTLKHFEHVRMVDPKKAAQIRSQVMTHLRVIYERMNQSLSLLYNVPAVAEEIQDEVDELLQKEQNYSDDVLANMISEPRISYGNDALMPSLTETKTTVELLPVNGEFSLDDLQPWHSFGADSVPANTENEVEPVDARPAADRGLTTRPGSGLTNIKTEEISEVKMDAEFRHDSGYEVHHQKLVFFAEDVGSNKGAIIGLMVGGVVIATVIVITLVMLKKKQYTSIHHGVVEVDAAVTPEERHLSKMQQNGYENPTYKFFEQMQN
In short: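 Aβ1-42 pretreated with HFIP, then diluted in 50 mM phosphate buffer pH 7.4 to 25 μM final. Incubated ± compound (25 μM) at 37°C for 48 h, then diluted in 50 mM glycine–NaOH pH 8.0 containing 5 μM thioflavin-T. Fluorescence read 5 min later (ex 450/em 485 nm). Inhibition % = (1−IFi/IFc)×100 after background subtraction; triplicate.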

[3] = biological target: T1, Amyloid-beta precursor protein; assay: Inhibition of self-induced amyloid beta (1 to 42) (unknown origin) aggregation incubated for 48 hrs measured after 5 mins by thioflavin-T fluorescence assay
[4] = biological target: T1, Amyloid-beta precursor protein; assay: Potency index, ratio of curcumin IC50 to compound IC50 for self-induced amyloid beta (1 to 42) (unknown origin) aggregation
[5] = Cytotoxicity against human SH-SY5Y cells assessed as cell viability at 50 uM after 48 hrs by MTT assay; assay type: cell-based; conditions: read-out: Activity
In short: (§1)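 SH-SY5Y cells grown in DMEM with 10% FBS and 1% penicillin-streptomycin at 37°C, 5% CO2. Plated at 2000 cells/well and cultured 24 h, then exposed 48 h to compound at 1-100 μM (DMSO stock diluted in complete medium). MTT added for 4 h, formazan dissolved in DMSO, absorbance read at 570 nm (reference 630 nm). Triplicates; three independent experiments.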

[6] = Cytotoxicity against human SH-SY5Y cells assessed as cell viability at 75 uM after 48 hrs by MTT assay; assay type: cell-based; conditions: read-out: Activity; in short: as §1
[7] = Cytotoxicity against human SH-SY5Y cells assessed as cell viability at 100 uM after 48 hrs by MTT assay; assay type: cell-based; conditions: read-out: Activity; in short: as §1
SH-SY5Y [8] = assay: Cytotoxicity against human SH-SY5Y cells assessed as decrease in cell viability up to 100 uM after 24 hrs by MTT assay; assay type: cell-based
[9] = biological target: Acetylcholinesterase (Electrophorus electricus) (UniProt O42275); assay: Mixed type inhibition of electric eel AChE at 10 to 40 nM preincubated with enzyme for 15 mins followed by substrate addition by Lineweaver-Burk plot analysis
Acetylcholinesterase (Electrophorus electricus), sequence (O42275 24-633 limits assumed): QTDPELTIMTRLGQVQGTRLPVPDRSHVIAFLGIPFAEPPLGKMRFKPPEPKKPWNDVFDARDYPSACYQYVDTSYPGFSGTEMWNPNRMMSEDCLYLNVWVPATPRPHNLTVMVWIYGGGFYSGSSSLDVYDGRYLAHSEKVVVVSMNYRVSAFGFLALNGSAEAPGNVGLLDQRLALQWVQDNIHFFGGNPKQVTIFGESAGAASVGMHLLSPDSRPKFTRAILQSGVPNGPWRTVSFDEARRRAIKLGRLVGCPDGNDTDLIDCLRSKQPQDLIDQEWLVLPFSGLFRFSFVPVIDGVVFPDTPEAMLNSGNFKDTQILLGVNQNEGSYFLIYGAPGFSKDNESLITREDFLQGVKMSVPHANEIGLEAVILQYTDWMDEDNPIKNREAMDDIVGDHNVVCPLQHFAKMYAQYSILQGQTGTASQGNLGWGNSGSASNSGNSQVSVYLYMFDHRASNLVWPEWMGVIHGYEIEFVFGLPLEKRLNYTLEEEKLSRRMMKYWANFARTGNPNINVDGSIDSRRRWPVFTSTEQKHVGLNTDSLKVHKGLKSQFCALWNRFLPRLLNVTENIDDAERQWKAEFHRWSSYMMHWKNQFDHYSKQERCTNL
In short: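 Electric eel AChE with the compound, preincubated at 37°C for 15 min before substrate addition. Reciprocal (Lineweaver-Burk) plots were drawn, and their slopes were plotted against inhibitor concentration in a weighted analysis. Ki was taken as the ratio of plot intercept to slope.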

[10] = biological target: T1, Amyloid-beta precursor protein; assay: Inhibition of amyloid beta (1 to 42) (unknown origin) aggregation at 25 uM after 72 hrs by transmission electron microscopy
In short: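 Aβ1-42 stock diluted in 20 mM phosphate buffer (pH 7.4) at 4°C, then incubated at 37°C with or without compound. Final concentrations per methods: peptide 50 μM, compound 25 μM; figure legend gives 25 μM each. Incubation time given as 48 h (methods) and 72 h (text). Samples placed on carbon-coated grids, stained with 1% uranyl acetate and imaged by TEM.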

SH-SY5Y [11] = assay: Antioxidant activity in human SH-SY5Y cells assessed as inhibition of H2O2-induced ROS production at 10 to 20 uM after 24 hrs by DCFH-DA fluorescent assay; assay type: functional, cell-based
In short: (§2)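 SH-SY5Y cells seeded at 2 × 10^4/well and exposed 24 h to H2O2 (200 μM) with or without compound at 5, 10 and 20 μM. Intracellular ROS then probed with DCFH-DA for 20 min and total DCF fluorescence read on a plate reader. Mean ± S.D of three experiments, each in triplicate; one-way ANOVA with Bonferroni test.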

SH-SY5Y [12] = assay: Neuroprotective activity against H2O2-induced neurotoxicity in human SH-SY5Y cells assessed as cell viability after 24 hrs by MTT assay relative to control; assay type: functional, cell-based
In short: (§3)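 SH-SY5Y cells seeded at 2 × 10^4/well and incubated 24 h. Medium then replaced with serum-free DMEM containing 200 μM H2O2 plus compound (5, 10, 20 μM) at 37°C for 24 h. Viability measured by MTT as % of untreated control, and morphology photographed under phase-contrast microscopy. Mean ± S.D of three experiments in triplicate; ANOVA with Bonferroni test.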

SH-SY5Y [13] = assay: Neuroprotective activity against H2O2-induced neurotoxicity in human SH-SY5Y cells assessed as change in cell morphology at 20 uM after 24 hrs by phase contrast microscopy; assay type: functional, cell-based; in short: as §3
SH-SY5Y [14] = assay: Neuroprotective activity against H2O2-induced cell death in human SH-SY5Y cells at 20 uM after 24 hrs by phase contrast microscopy; assay type: functional, cell-based; in short: as §3
SH-SY5Y [15] = assay: Neuroprotective activity against amyloid beta (1 to 42)-induced neurotoxicity in human SH-SY5Y cells assessed as cell viability treated for 24 hrs measured after 48 hrs by MTT assay; assay type: functional, cell-based
In short: (§4)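 Aβ1-42 treated with HFIP (1 mg/ml), sonicated, left 24 h at room temperature and lyophilized; film dissolved in DMSO. SH-SY5Y cells plated at 2 × 10^4/well and allowed to attach 24 h. Aβ (25 μM) added ± compound (5-20 μM) in fresh medium. Viability measured by MTT as % of control after 48 h (methods; text says 24 h co-treatment). Morphology imaged by phase-contrast microscopy.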

SH-SY5Y [16] = assay: Neuroprotective activity against amyloid beta (1 to 42)-induced neurotoxicity in human SH-SY5Y cells assessed as change in cell morphology at 20 uM after 24 hrs by phase contrast microscopy; assay type: functional, cell-based; in short: as §4
[17] = Cytotoxicity against human SH-SY5Y cells assessed as cell viability at 1 uM after 48 hrs by MTT assay; assay type: cell-based; conditions: read-out: Activity; in short: as §1
[18] = Cytotoxicity against human SH-SY5Y cells assessed as cell viability at 5 uM after 48 hrs by MTT assay; assay type: cell-based; conditions: read-out: Activity; in short: as §1
[19] = Cytotoxicity against human SH-SY5Y cells assessed as cell viability at 10 uM after 48 hrs by MTT assay; assay type: cell-based; conditions: read-out: Activity; in short: as §1
[20] = Cytotoxicity against human SH-SY5Y cells assessed as cell viability at 25 uM after 48 hrs by MTT assay; assay type: cell-based; conditions: read-out: Activity; in short: as §1
SH-SY5Y [21] = assay: Cytotoxicity against human SH-SY5Y cells assessed as decrease in cell viability after 48 hrs by MTT assay; assay type: cell-based; in short: as §1
SH-SY5Y [22] = assay: […] in human SH-SY5Y cells at 5 to 20 uM after 24 hrs by DCFH-DA fluorescent assay; assay type: ADME, cell-based
SH-SY5Y [23] = assay: Antioxidant activity in human SH-SY5Y cells assessed as inhibition of H2O2-induced ROS production after 24 hrs by DCFH-DA fluorescent assay; assay type: functional, cell-based; in short: as §2

Acetylcholinesterase, sequence (O42275 whole entry): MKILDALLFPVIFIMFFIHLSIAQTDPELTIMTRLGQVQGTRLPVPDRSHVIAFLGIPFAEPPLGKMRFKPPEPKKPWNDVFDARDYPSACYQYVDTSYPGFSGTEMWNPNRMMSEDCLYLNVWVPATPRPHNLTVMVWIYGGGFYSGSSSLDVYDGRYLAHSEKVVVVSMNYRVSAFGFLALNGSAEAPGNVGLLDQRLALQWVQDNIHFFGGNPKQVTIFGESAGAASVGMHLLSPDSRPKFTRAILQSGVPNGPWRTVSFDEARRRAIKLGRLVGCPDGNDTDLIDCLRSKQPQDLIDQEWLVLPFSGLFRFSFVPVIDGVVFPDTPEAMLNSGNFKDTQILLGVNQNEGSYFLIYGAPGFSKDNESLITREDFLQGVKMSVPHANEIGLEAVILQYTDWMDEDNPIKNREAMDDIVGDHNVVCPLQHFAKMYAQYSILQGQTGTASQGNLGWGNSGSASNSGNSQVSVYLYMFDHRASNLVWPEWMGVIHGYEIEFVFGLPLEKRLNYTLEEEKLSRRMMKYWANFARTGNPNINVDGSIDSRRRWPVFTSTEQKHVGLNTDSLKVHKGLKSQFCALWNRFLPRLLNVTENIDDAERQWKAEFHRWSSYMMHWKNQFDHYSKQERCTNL

Row | Structure (SMILES) | IC50 (Acetylcholinesterase) [nM] | IC50 (Cholinesterase) [nM] | Ratio IC50 [1] | inhibition [2] [%] | other results
1 | O=C1C(=Cc2ccc(N3CCN(C(c4ccccc4)c4ccccc4)CC3)cc2)C(=O)c2ccccc21 | 61 | 3350 | 54.9 | 80.6 | IC50 [3]: 11.8 µM; Ratio IC50 [4]: 1.5
2 | O=C1C(=Cc2ccc(N3CCN(c4ccc(C(F)(F)F)cc4)CC3)cc2)C(=O)c2ccccc21 | 141 | 2140 | 15.1 | 74.9 | –
3 | O=C1C(=Cc2ccc(N3CCN(c4ccc(Cl)cc4)CC3)cc2)C(=O)c2ccccc21 | 231 | 1110 | 4.8 | 60.8 | –
4 | O=C1C(=Cc2ccc(N3CCN(c4ccc(F)cc4)CC3)cc2)C(=O)c2ccccc21 | 173 | 5130 | 29.6 | 61.8 | –
5 | O=C1C(=Cc2ccc(N3CCN(c4ncccn4)CC3)cc2)C(=O)c2ccccc21 | 36 | 2780 | 77.1 | 80.9 | viability at 48 h, 50 µM [5]: 89.6%; viability at 48 h, 75 µM [6]: 86.3%; viability at 48 h, 100 µM [7]: 82.3%; Activity (SH-SY5Y [8]): Non-toxic; IC50 [3]: 10.1 µM; Ratio IC50 [4]: 1.5; inhibition [9]: Active; inhibition [10]: Active; inhibition (SH-SY5Y [11]): Active; Activity (SH-SY5Y [12]): Dose-dependent effect; Activity (SH-SY5Y [13]): Active; Activity (SH-SY5Y [14]): Active; Activity (SH-SY5Y [15]): Dose-dependent effect; Activity (SH-SY5Y [16]): Active; viability at 48 h, 1 µM [17]: 98.1%; viability at 48 h, 5 µM [18]: 96.4%; viability at 48 h, 10 µM [19]: 95.3%; viability at 48 h, 25 µM [20]: 93.9%
6 | O=C1C(=Cc2ccc(N3CCN(C(=O)c4ccccc4)CC3)cc2)C(=O)c2ccccc21 | 14200 | 13400 | 0.9 | 53.9 | –
7 | O=C1C(=Cc2ccc(N3CCN(c4ccccc4)CC3)cc2)C(=O)c2ccccc21 | 2440 | 4660 | 1.9 | 57.3 | –
8 | O=C1C(=Cc2ccc(N3CCN(c4ccccn4)CC3)cc2)C(=O)c2ccccc21 | 112 | 880 | 7.8 | 70.9 | –
9 | O=C1C(=Cc2ccc(N3CCN(Cc4ccc5c(c4)OCO5)CC3)cc2)C(=O)c2ccccc21 | 131 | 4250 | 33.8 | 71.8 | –
10 | Cc1ccc(N2CCN(c3ccc(C=C4C(=O)c5ccccc5C4=O)cc3)CC2)c(C)c1 | 298 | 415 | 1.39 | 69.9 | –
11 | Cc1ccc(N2CCN(c3ccc(C=C4C(=O)c5ccccc5C4=O)cc3)CC2)cc1 | 251 | 392 | 1.5 | 62.4 | –
12 | O=C1C(=Cc2ccc(N3CCN(C(=O)c4ccco4)CC3)cc2)C(=O)c2ccccc21 | 48 | 2610 | 54.2 | 82.2 | viability at 48 h, 50 µM [5]: 89.6%; viability at 48 h, 75 µM [6]: 86.3%; viability at 48 h, 100 µM [7]: 82.3%; Activity (SH-SY5Y [8]): Non-toxic; Activity (SH-SY5Y [21]): Dose-dependent effect; Activity (SH-SY5Y [22]): Non-toxic; IC50 [3]: 9.2 µM; Ratio IC50 [4]: 1.5; inhibition [10]: Active; inhibition (SH-SY5Y [23]): Dose-dependent effect; Activity (SH-SY5Y [12]): Dose-dependent effect; Activity (SH-SY5Y [13]): Active; Activity (SH-SY5Y [14]): Active; Activity (SH-SY5Y [15]): Dose-dependent effect; Activity (SH-SY5Y [16]): Active; viability at 48 h, 1 µM [17]: 98.1%; viability at 48 h, 5 µM [18]: 96.4%; viability at 48 h, 10 µM [19]: 95.3%; viability at 48 h, 25 µM [20]: 93.9%
